Experimental findings from ChEMBL document CHEMBL4428077, “Synthesis and Biological Evaluation of N-((1-(4-(Sulfonyl)piperazin-1-yl)cycloalkyl)methyl)benzamide Inhibitors of Glycine Transporter-1” (J Med Chem, 2016) are described below.

Series [1] can be described thus: Drug level in Sprague-Dawley rat CSF at 3 mg/kg, po measured 2 hrs post dose by LC-MS/MS analysis. The settings on record: read-out: Drug uptake. It counts as ADME, organism-based, Cerebrospinal fluid. In short, it runs like this:
(§1)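 Drug-naive Sprague−Dawley rats (n = 4−5/group) were dosed orally once in 5% Solutol plus 20% Captisol in 25 mM PBS, pH 2, and euthanized 2 h later by CO₂. CSF was drawn from the cisterna magna. Drug was measured in CSF, brain and plasma; data as mean ± SEM.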

Series [2] can be described thus: Drug level in Sprague-Dawley rat CSF at 10 mg/kg, po measured 2 hrs post dose by LC-MS/MS analysis. The series is classed as ADME, organism-based, Cerebrospinal fluid. Particulars: read-out: Drug uptake. In short, it runs like this: as §1
Series [3] in a line: Drug level in Sprague-Dawley rat brain at 10 mg/kg, po measured 2 hrs post dose by LC-MS/MS analysis. It counts as ADME, organism-based. The settings on record: read-out: Drug uptake. The essentials:
as §1

Series [4] concerns Rattus norvegicus. The series can be described thus: In vivo inhibition of glycine transporter-1 in Sprague-Dawley rat assessed as CSF glycine level at 3 mg/kg, po measured 2 hrs post dose by LC-MS/MS analysis relative to control. The series is classed as functional. Set-up: scale not given: the % may be the effect or the level left. In short, it runs like this:
(§2)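 Drug-naive adult male Sprague-Dawley rats, n = 4-5 per group, given a single oral dose of 0.4, 1.5, 4.7 or 15.7 μmol/kg. Vehicle was 5% Solutol + 10% Captisol in 25 mM PBS, pH 2. At 2 h, rats were killed by CO₂. CSF (50-100 μL) was taken from the cisterna magna, and brain and plasma were also collected. Glycine was measured by LC-MS/MS against a deuterated-glycine internal standard. Results given as % vehicle control (vehicle 30 min post-dose), mean ± SEM. Two-way ANOVA with Tukey test.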

Series [5] in a line: Thermodynamic solubility in pH 7.4 PBS by shake flask method. The series is classed as physicochemical. Particulars: read-out: Therm_solubility. In short, it runs like this: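 Thermodynamic shake-flask solubility in PBS, pH 7.4.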
The subject of series [6] is Rattus norvegicus. The series can be described thus: In vivo inhibition of glycine transporter-1 in Sprague-Dawley rat assessed as CSF glycine level at 10 mg/kg, po measured 2 hrs post dose by LC-MS/MS analysis relative to control. On the set-up: scale not given: the % may be the effect or the level left. The series is classed as functional. The essentials:
as §2

Series [7] is described as follows: Drug level in Sprague-Dawley rat plasma at 1 mg/kg, po measured 2 hrs post dose by LC-MS/MS analysis. It counts as ADME, organism-based. In short, it runs like this: as §1
A short description of series [8]: Drug level in Sprague-Dawley rat brain at 3 mg/kg, po measured 2 hrs post dose by LC-MS/MS analysis. It counts as ADME, organism-based. The settings on record: read-out: Drug uptake. The essentials: as §1
The nature of series [9]: Drug level in Sprague-Dawley rat plasma at 10 mg/kg, po measured 2 hrs post dose by LC-MS/MS analysis. It counts as ADME, organism-based. The essentials: as §1
Series [10] in a line: Drug level in Sprague-Dawley rat CSF at 1 mg/kg, po measured 2 hrs post dose by LC-MS/MS analysis. It counts as ADME, organism-based, Cerebrospinal fluid. The settings on record: read-out: Drug uptake. The essentials:
as §1

The nature of series [11]: Metabolic stability in rat liver microsomes assessed as parent compound remaining at 3 uM incubated for 15 mins by LC-MS analysis. It counts as ADME, Microsome. The settings on record: liver microsomes, read-out: Stability. In short, it runs like this:
(§3)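 Liver microsomes incubated with compound at 3 μM for 15 min. Parent compound remaining was quantified by LC-MS.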

Series [12] in a line: Drug level in Sprague-Dawley rat brain at 1 mg/kg, po measured 2 hrs post dose by LC-MS/MS analysis. The series is classed as ADME, organism-based. Particulars: read-out: Drug uptake. In short, it runs like this:
as §1

Series [13] is described as follows: Drug level in Sprague-Dawley rat plasma at 0.3 mg/kg, po measured 2 hrs post dose by LC-MS/MS analysis. It counts as ADME, organism-based. In short, it runs like this:
as §1

The test system of series [14] is Rattus norvegicus. The series can be described thus: In vivo inhibition of glycine transporter-1 in Sprague-Dawley rat assessed as CSF glycine level at 0.3 mg/kg, po measured 2 hrs post dose by LC-MS/MS analysis relative to control. Set-up: scale not given: the % may be the effect or the level left. The series is classed as functional. In short, it runs like this:
as §2

Series [15] is described as follows: Drug level in Sprague-Dawley rat CSF at 0.3 mg/kg, po measured 2 hrs post dose by LC-MS/MS analysis. It counts as ADME, organism-based, Cerebrospinal fluid. The settings on record: read-out: Drug uptake. In short, it runs like this: as §1
The nature of series [16]: Drug level in Sprague-Dawley rat brain at 0.3 mg/kg, po measured 2 hrs post dose by LC-MS/MS analysis. Particulars: read-out: Drug uptake. It counts as ADME, organism-based. In short, it runs like this:
as §1

A short description of series [17]: Drug level in Sprague-Dawley rat CSF at 10 mg/kg, po qd for 5 days measured 2 hrs post last dose by LC-MS/MS analysis. It counts as ADME, organism-based, Cerebrospinal fluid. The settings on record: read-out: Drug uptake. The essentials:
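Drug-naive Sprague−Dawley rats (n = 5/group) were dosed orally once daily for 5 days in 5% Solutol plus 20% Captisol in 25 mM PBS, pH 2, and sacrificed 2 h after the last dose. Drug was measured in CSF, brain and plasma; mean ± SEM.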

A short description of series [18]: Drug level in Sprague-Dawley rat plasma at 3 mg/kg, po measured 2 hrs post dose by LC-MS/MS analysis. It counts as ADME, organism-based. The essentials:
as §1

In series [19] the test system is Rattus norvegicus. The series can be described thus: In vivo inhibition of glycine transporter-1 in Sprague-Dawley rat assessed as CSF glycine level at 1 mg/kg, po measured 2 hrs post dose by LC-MS/MS analysis relative to control. The series is classed as functional. On the set-up: scale not given: the % may be the effect or the level left. The essentials: as §2

Series [20] is described as follows: Metabolic stability in human liver microsomes assessed as parent compound remaining at 3 uM incubated for 15 mins by LC-MS analysis. It counts as ADME, Microsome. The essentials: as §3
Background: Microsomes from liver hold many membrane-bound enzymes, among them those of drug oxidation.

Series [21] deals with T1, Sodium- and chloride-dependent glycine transporter 1 (Homo sapiens, UniProt P48067).
T1 sequence (P48067 whole entry): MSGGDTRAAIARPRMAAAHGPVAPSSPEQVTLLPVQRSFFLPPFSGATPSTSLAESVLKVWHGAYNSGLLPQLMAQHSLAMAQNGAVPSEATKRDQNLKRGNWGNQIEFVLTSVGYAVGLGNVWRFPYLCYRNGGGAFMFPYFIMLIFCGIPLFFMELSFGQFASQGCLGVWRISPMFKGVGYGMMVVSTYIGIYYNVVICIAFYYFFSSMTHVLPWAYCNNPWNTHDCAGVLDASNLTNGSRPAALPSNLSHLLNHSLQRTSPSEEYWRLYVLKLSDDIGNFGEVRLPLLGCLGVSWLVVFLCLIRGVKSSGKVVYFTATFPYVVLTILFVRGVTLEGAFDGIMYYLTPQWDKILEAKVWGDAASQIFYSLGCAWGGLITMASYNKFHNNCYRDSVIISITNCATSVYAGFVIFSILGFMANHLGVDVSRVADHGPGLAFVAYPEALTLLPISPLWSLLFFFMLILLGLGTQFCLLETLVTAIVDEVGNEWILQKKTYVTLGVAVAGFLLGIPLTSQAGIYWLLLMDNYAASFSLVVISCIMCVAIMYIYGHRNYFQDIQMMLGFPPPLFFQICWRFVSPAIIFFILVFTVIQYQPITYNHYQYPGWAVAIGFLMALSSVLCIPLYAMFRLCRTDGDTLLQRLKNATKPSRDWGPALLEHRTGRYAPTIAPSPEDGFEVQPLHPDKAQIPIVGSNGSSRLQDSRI
The series can be described thus: Inhibition of glycine transporter-1B in human JAR cells assessed as reduction in [14C]glycine uptake preincubated for 10 mins followed by [14C]glycine addition measured after 3 hrs by scintillation proximity assay. The series is classed as cell-based. The essentials: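 Whole-cell SPA in JAR cells, which endogenously express hGlyT-1b. Cells (50,000 per well) were attached overnight in RPMI/10% FBS at 37 °C, 5% CO₂. [¹⁴C]glycine was then added and incubated 3 h at 37 °C. The assay window was set with unlabeled glycine. A reference standard ran on each plate. IC₅₀ values are means of n ≥ 2.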
For orientation: SPA uses beads or plates that emit light when radiolabelled molecules are held near them.

The nature of series [22]: Drug level in cynomolgus monkey plasma at 10 mg/kg, po measured at 0.5 hr post dose by LC-MS/MS analysis. The series is classed as ADME, organism-based, Macaca fascicularis. The essentials:
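Cynomolgus monkeys (n = 3/group) fitted with subcutaneous CSF ports were dosed orally at 0.4−15.7 μmol/kg in 5% Solutol plus 20% Captisol in 25 mM PBS, pH 2. CSF (about 0.30 mL) and blood were sampled predose and at 0.5, 1, 2, 3, 4, 8, 12 and 24 h. Quantitation limit 1.0 ng/mL; mean ± SD.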

A value given as a limit tells only on which side of the number the result lay.

Regarding `Cl.Cn1cc(S(=O)(=O)N2CCN(C3(CNC(=O)c4ccc(C(F)(F)F)cc4Cl)CCC(F)(F)CC3)CC2)nn1`, the concentration at 2 h in [1] is 4 nM; in series [2] it was 7.5 nM; in series [3], 64.9 nM; in [7], 76.9 nM; in series [8] it was 39.2 nM; in series [9], 432 nM. The concentration at 2 h in [10] is 3.7 nM; in [12], 13.1 nM; in [13] it was 18 nM; in series [15], 2.7 nM; in series [16] it was 7.5 nM; in series [17], 1.9 nM. Also, the concentration at 2 h in [18] came to 204 nM. For the same compound, the Activity worked out at 251.8% in the series with Rattus norvegicus [4], 306.4% in the series on Rattus norvegicus [6], 106.6% with Rattus norvegicus [14] and 166% in the series on Rattus norvegicus [19]. Further, the solubility thermodynamic in series [5] worked out at 9.9 µM. Also, the remaining at 0.25 h, 3 µM in [11] was 85%; in [20] (liver microsomes, read-out: Stability), 60%. Besides, in series [21], the IC50 worked out at 0.671 nM.

For the compound `CC(NC(=O)c1ccc(C(F)(F)F)cc1Cl)C1(N2CCN(S(=O)(=O)c3cn(C)nn3)CC2)CCC(F)(F)CC1.Cl` (single isomer, unassigned; (+)), the concentration at 2 h is 0.5 nM in series [1]; 1.7 nM in [2]; 32.2 nM in series [3]; 11.4 nM in series [7]; 12.5 nM in series [8]; 318 nM in series [9]. For the same compound, the concentration at 2 h is 0.1 nM in series [10]; 3.6 nM in [12]; 3.2 nM in series [13]; less than 1 ng/mL in series [15]; 3.2 nM in [16]; 52.2 nM in [18]. For the same compound, the Activity in the series on Rattus norvegicus [4] was 160.5%; in the series on Rattus norvegicus [6], 326.4%; with Rattus norvegicus [14] it was 100.4%; in the series with Rattus norvegicus [19] it was 119.3%. Moreover, in series [5], the solubility thermodynamic stood at 22.2 µM. In series [22], the concentration at 0.5 h is 67.9 ng/mL. Moreover, the remaining at 0.25 h, 3 µM in [11] turned out to be 76%. The Stability in series [20] (microsomes, 0.25 h, 3 µM) is given as 74%. Moreover, the concentration for half-maximal inhibition (IC50) in series [21] came out at 1.06 nM.

The IC50 is the concentration at which inhibition is half-maximal.
